Source: PubChem
This is a sample that favours compounds with a hit; in the whole collection about 1.5% have one here.
S1P4 agonist: S1P4 receptor agonists, primary screen, cell-based; activation, % at 4.98 µM; AID 1509, 2009; 220,000 compounds, 0.35% hits; S1P4-expressing cell line, agonist reporter assay; Sphingosine 1-phosphate receptor 4 (Homo sapiens), O95977; in the data active = activation above about 11%;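 note: 0% = DMSO vehicle and 100% = reference agonist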
Target sequence (O95977 whole entry, looked up): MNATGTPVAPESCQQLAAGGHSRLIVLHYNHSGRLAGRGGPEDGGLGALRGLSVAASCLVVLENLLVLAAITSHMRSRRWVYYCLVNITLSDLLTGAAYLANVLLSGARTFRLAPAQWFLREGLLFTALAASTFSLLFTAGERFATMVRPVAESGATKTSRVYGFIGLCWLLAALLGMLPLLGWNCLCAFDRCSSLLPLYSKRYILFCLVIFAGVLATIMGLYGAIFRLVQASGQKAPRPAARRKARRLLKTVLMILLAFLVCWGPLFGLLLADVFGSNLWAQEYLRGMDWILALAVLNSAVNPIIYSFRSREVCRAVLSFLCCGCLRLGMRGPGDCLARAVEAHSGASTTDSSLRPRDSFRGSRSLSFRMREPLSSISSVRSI
Tb hexokinase: Trypanosoma brucei hexokinase 1 inhibitors, primary screen, biochemical, G6PDH-coupled NADH absorbance, MLSCN library. inhibition, % at 10 µM. hexokinase 1 [Trypanosoma brucei]. AID 1430, 2008. 220,000 compounds, 0.11% hits. recombinant TbHK1, G6PDH-coupled NADH A340;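 active = inhibition of 50% or more in the single-dose primary screen; inactive = inhibition below 50%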
S1P4 antagonist: S1P4 receptor antagonists, primary screen, cell-based | Sphingosine 1-phosphate receptor 4 (Homo sapiens), O95977 | S1P4-expressing cells, antagonist mode, reporter read-out | 220,000 compounds, 0.26% hits | inhibition, % at 4.98 µM | AID 1510, 2009; in the data active = inhibition above about 29%;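 note: 0% = wells stimulated with agonist and 100% = vehicle wells without agonist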
TNF necrop inh: inhibitors of TNF-alpha triggered necroptosis, primary screen, cell-based, Jurkat FADD-/-, single concentration. Jurkat FADD-/- TNF necroptosis rescue, ATP luminescence, 24 h; 0 = TNF only, 100 = no-TNF cells. activation (protection from cell death), % at 10 µM. 220,000 compounds, 0.068% hits. AID 463075, 2010;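 active = activation, meaning protection from cell death, of at least 50% relative to plate controls; inactive = activation below 50%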;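 note: necroptosis triggered by 40 ng/mL TNF-alpha added together with compound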
Dynein transport: inhibitors of GR-EGFP nuclear translocation, primary screen, dynein cargo transport inhibitor project, imaging, high-content, 3617.4 mouse cells; test concentration mostly 20 µM; stimulated with dexamethasone, 1 µM; active compounds read low; z-score, hits read low; 220,000 compounds, 0.47% hits;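 active = plate z-score of nuclear minus cytoplasmic receptor signal below a set negative limit, without overly bright fluorescence or cell loss, cut at about -3.5 in these data, passing the limit was not always enough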;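 note: z-score of nuclear minus cytoplasmic ring GR-EGFP intensity difference per well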
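Medium: Induction medium lacking tetracycline, stripped serum | Probe or stimulus: 1.0 µM final dexamethasone stimulus | Schedule: 48 h induction, then 1 h compound, then 30 min agonist, 37 °C | Signal: Automated 10x imaging of fixed Hoechst-stained cells | Evaluation: Per-cell GR-EGFP intensity, nucleus versus surrounding cytoplasmic ring, well-averaged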
zVAD death inh: inhibitors of zVAD-triggered necroptosis, primary screen, L929 cells | L929 zVAD necroptosis rescue, ATP luminescence, 24 h; with zVAD 60 µM | viability rescue, % at 10 µM | 220,000 compounds, 0.38% hits | AID 1377, 2008;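 active = activation, scaled between plate controls, above about 75%, limit read from the data; inactive = activation under that limit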;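 note: 0% = zVAD with DMSO and 100% = DMSO alone without zVAD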
G6PDH counter: Leuconostoc G6PDH inhibition, confirmation, counter-screen for TbHK1 inhibitor project, biochemical, DPI cherry-picked compounds, single concentration; 210 compounds, 7% hits; shares compounds with Tb hexokinase; AID 2516, 2010; purified G6PDH, NADH absorbance, 1 h; inhibition, % at 10 µM;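 active = at least 50% inhibition in the glucose-6-phosphate dehydrogenase coupled counterscreen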
TbHK1 confirm: TbHK1 inhibitor retest, confirmation, biochemical, DPI cherry-picked primary actives. AID 2560, 2010. recombinant TbHK1, G6PDH-coupled NADH A340 absorbance. 210 compounds, 10% hits. inhibition, % at 10 µM. shares compounds with Tb hexokinase;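 active = inhibition of at least 50% in both of the two screening runs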;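 note: 0% and 100% set by the maximum and minimum signal control wells on each plate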
S1P4 agonist cf: S1P4 receptor agonists, retest, confirmation, cell-based, high throughput | activation, % at 4.98 µM | AID 1523, 2009 | S1P4 agonist cell-based reporter assay | shares compounds with S1P4 agonist | 740 compounds, 7% hits; in the data active = activation above about 12%;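 note: 0% = vehicle and 100% = full reference agonist response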
S1P1 ag: S1P1 receptor agonists, human, counter-screen for S1P4 agonist project, cell-based. shares compounds with S1P4 agonist. S1P1 agonist cell-based assay, activation. activation, % at 4.98 µM. 740 compounds, 4% hits; in the data active = activation above about 21%;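 note: 0% = vehicle wells and 100% = reference agonist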
* marks the source's active call; other numbers are inactive results; . = not tested or not shown.

SMILES	S1P4 agonist	Tb hexokinase	S1P4 antagonist	TNF necrop inh	Dynein transport	zVAD death inh	S1P4 agonist cf	S1P1 ag	others
COc1ccccc1N=c1oc2cc(O)ccc2cc1C(=O)NCC1CCCO1 (configuration not stated)	38*	-8	-35	-5	-0.16	1	1	2
COc1ccc(CC(=O)OCC(=O)Nc2c(C)n(C)n(-c3ccccc3)c2=O)cc1	-2	-7	-7	0	1.4	-1	.	.
O=C(/C=C/c1ccco1)Nc1ccccc1N1CCOCC1	20*	-21	-23	0	0.45	.	-1	-4
Cc1csc(NC(=O)c2cncc(Br)c2)n1	2	-23	-4	2	1.4	0	.	.
O=C(NCC(c1ccco1)N1CCN(c2ccccc2F)CC1)OCc1ccccc1 (configuration not stated)	33*	4	4	-1	0.6	0	-2	-6
O=C(/C=C/c1ccc(F)cc1)N1CCN(c2ccccn2)CC1	16*	5	-32	0	-0.46	1	-1	-5
O=C(O)C1CCC(NSc2ccccc2[N+](=O)[O-])CC1 (configuration not stated)	1	3	-6	-5	-0.0084	0	.	.
Cc1ccc(/C=C/C(=O)c2cc(Br)ccc2OC(=O)c2ccco2)cc1	3	-6	29	-20	-2.6	0	.	.
C/C(CC1CC(COCC(C)C)OC1=O)=N\NC(N)=S (configuration not stated)	13*	3	-9	0	-0.25	1	-2	-1
Cc1ccc2nc(-c3ccc(NS(=O)(=O)c4ccc(F)c(F)c4)cc3)sc2c1	30*	-32	-1	-1	0.39	1	1	-3
Cc1cc(C)nc(NC(=O)Cc2ccc([N+](=O)[O-])cc2)c1	30*	-2	-28	0	0.42	1	-3	-1
Cc1ccc(Cn2nc(C)c(NC(=O)c3cc(-c4ccc5c(c4)OCO5)on3)c2C)cc1	19*	-4	4	-1	2.7	0	-2	0
O=C(Cn1c(Cc2ccccc2)nc2ccccc21)NCc1ccc2c(c1)OCO2	22*	2	-14	14	-0.69	0	-2	-4
CC(=O)Nc1ccc(C(=O)N/N=C/c2ccccc2OCc2ccccc2)cc1	19*	-5	4	-5	0.028	1	-2	-4
Cc1cccc(-n2c(=S)[nH]c3sc4c(c3c2=O)CCc2ccccc2-4)c1	1	-10	7	-4	-0.39	1	.	.
COc1ccc(S(=O)(=O)N2c3ccccc3OCC2C)cc1 (configuration not stated)	15*	3	10	-14	0.73	-2	-2	-17
COc1ccc2nc(NC(=O)C3CCN(S(=O)(=O)c4cnc[nH]4)CC3)sc2c1	1	0	-7	4	-0.78	72	.	.
Cc1nc(CC(=O)c2ccc(O)c(C)c2O)cs1	-3	-65	11	1	3.2	0	.	.
CC(/C=N/NC(=O)c1cc(-c2ccc(C)o2)[nH]n1)=C\c1ccccc1	17*	-9	-10	0	0.64	3	-2	1
NC(=S)c1cc2ccc(O)cc2oc1=O	67*	85*	-40	-5	-0.54	0	17*	20	G6PDH counter=109*;TbHK1 confirm=80*
COC(C[C@@H](O)CC(=O)COCc1ccccc1)OC	.	-11	.	1	-0.23	-1	.	.
COc1cc(NC(=O)c2cccnc2Sc2ccc(C)c(C)c2)cc(OC)c1OC	0	0	-14	1	0.094	8	.	.
COc1cccc(NC(=O)CN(c2cccc(C(F)(F)F)c2)S(C)(=O)=O)c1	12*	-2	-5	-1	-0.73	2	-1	-2
COc1cc(/C=N/Nc2ncc(C(F)(F)F)cc2Cl)cc(OC)c1O	1	-34	-11	0	-0.54	0	.	.
CCOC(=O)c1c(NC(=O)CN2CCCc3ccccc32)sc(C(C)=O)c1C	16*	-11	-3	2	1	0	-2	4
SMILES	S1P4 agonist	Tb hexokinase	S1P4 antagonist	TNF necrop inh	Dynein transport	zVAD death inh	S1P4 agonist cf	S1P1 ag	others
COc1ccc(C2CC(c3ccc(Br)cc3)=NN2C(=O)c2cccnc2)cc1 (configuration not stated)	12*	-9	-17	2	-0.65	0	0	2
CCOC(=O)c1cc2c(=O)n3ccccc3nc2n(CCOC)c1=NC(=O)c1ccncc1	18*	-15	-14	-3	2	0	0	-3
NS(=O)(=O)c1ccc(NC(=O)CCc2ccccc2)cc1	1	-5	-22	-1	-0.25	-1	.	.
O=C(CSc1nc2ccccc2n1CCc1ccccc1)c1ccc(O)c(O)c1	0	7	4	-5	-1.2	0	.	.
CCOC(=O)N1CCC(N2Cc3cccc(C(=O)Nc4ccc(CC)cc4)c3C2=O)CC1	12*	-14	-9	-5	1.2	-1	-3	-3
COCC(=O)n1nc(-c2ccccc2)nc1NCc1ccc(F)cc1	-2	-7	-2	3	-0.61	10	.	.
CC(C)n1nc(C(=O)Nc2nc3ccccc3[nH]2)c2ccccc2c1=O	1	-8	0	1	0.3	0	.	.
CS(=O)(=O)N(CC(N)=O)Cc1ccc(Cl)cc1	1	0	0	-1	0.17	0	.	.
CCOC(=O)C1(CCOC)CCN(Cc2cnc(-c3cccc(C)c3)nc2)CC1	2	2	-13	0	0.87	-1	.	.
